# Assay results: ChEMBL document CHEMBL1143402 (PLoS Med, 2006)
# Experiments:
# [1] = test system: Mycobacterium tuberculosis; assay: Inhibition of fatty acid synthesis in Mycobacterium bovis BCG after 60 mins; format: functional, organism-based; details: variant bovis BCG, 1 h
# In short: (§1)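 M. bovis BCG culture incubated with compound or DMSO plus 2-^14C acetate at 37 °C for 60 min. Cells saponified with KOH/methanol, acid-extracted into hexane, methyl-esterified. Fatty and mycolic acid subclasses separated by two-solvent TLC (n = 3) and quantified by phosphorimaging as % of control.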
# [2] = test system: Mycobacterium tuberculosis; assay: Inhibition of alpha-mycolic acid synthesis in Mycobacterium bovis BCG after 60 mins; format: functional, organism-based; details: variant bovis BCG, 1 h; in short: as §1
Compound,IC50 [1] [µg/mL],IC50 [2] [µg/mL]
C[C@]1(COc2ccc(N3CCC(Oc4ccc(OC(F)(F)F)cc4)CC3)cc2)Cn2cc([N+](=O)[O-])nc2O1,> 0.25,> 0.25
NNC(=O)c1ccncc1 [ISONIAZID],> 4,–
